Laboratory results from ChEMBL document CHEMBL4513216, “Probing the Open Global Health Chemical Diversity Library for Multistage-Active Starting Points for Next-Generation Antimalarials” (ACS Infect Dis, 2020).

Test: Toxicity liver stage against HepG2, at 10uM
Assay type: cell-based
Parameters: test concentration 10 uM, cell line HepG2-A16-CD81EGFP
Conditions: human, HepG2-A16-CD81EGFP cells; read-out: INHIBITION
Procedure, shortened: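 Uninfected HepG2-A16-CD81EGFP cells, 3 × 10^3 per well, 1536-well, plated on prespotted compound at 10 μM final, parasite-free screening media added to match infected plates; puromycin 10 μM positive, DMSO 0.5% negative; run in parallel with 48 h PbLuc assay at 37 °C, 5% CO2; viability by CellTiter-Glo luminescence, normalized to controls.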

Compound	cytotoxicity at 10 µM
COc1c(C2CCCN2c2ncnc3sccc23)c(C)nn1C (stereo not given)	21.5%
Cc1sc(NC(=O)CN(C)CCOc2cccc(F)c2)c(C)c1C	4.21%
Cc1ccc(N2CCC(c3nccn3Cc3cscn3)CC2)nn1	-12.8%
O=C(CC1CC1)N1Cc2nccn2CC(Cn2ncccc2=O)C1 (stereo not given)	7.04%
COCC1c2c(cnn2C)CCN1C(=O)c1cccn1C (stereo not given)	-94.1%
CCN(CC)CC[C@H]1CN(C(=O)C(C)(C)C)CC[C@H]1CC(=O)O	0.0915%
CCn1cc(NC(=O)CCc2ccc3c(c2)OCCCO3)cn1	-9.26%
CC(C)Oc1cccc(F)c1C(C(=O)O)N1CCCN(C)CC1 (stereo not given)	0.992%
CCn1ncc2c(C(F)(F)F)cc(-c3ccn(C)n3)nc21	4.75%
Cc1cc(C)n(CC2CCCCN2C(=O)c2ccc3c(c2)OCO3)n1 (stereo not given)	5.44%
CN(CCn1ccc2ccccc21)C(=O)CS(C)(=O)=O	-8.14%
Cc1ccc(CNC(=O)CNCC2CCN(CCO)CC2)s1	6.89%
Cc1ccc(CN(C)C(=O)CN2CCOC(Cn3cccn3)C2)o1 (stereo not given)	-0.906%
CNC(=O)C1CCN(C(=O)c2coc(COc3ccc(OC)cc3)n2)C1 (stereo not given)	-1.74%
N[C@H]1CN(CCCOc2ccccc2)C[C@@H]1C1CC1	0.147%
Cc1nc(C)c(CC(=O)N2C[C@@H](C(=O)O)[C@H](c3ccccc3C)C2)s1	-120%
Cc1nc(C2CCN(c3ccccc3)CC2)no1	-28.4%
Cc1n[nH]c(C)c1CN(C)C(C(=O)O)c1c(F)cccc1OC(C)C (stereo not given)	-56.1%
CC1=C[C@@H](CN2CCOCC2)[C@H](C(C)C)C[C@H]1Cc1nnc(C)o1	-5.07%
Cc1cc(CCC(=O)NCc2nccn2C)ccc1Br	2.95%
OC(COCc1ccccc1F)CN1CCc2c(ncn2C2CC2)C1 (stereo not given)	2.86%
Cc1nc(C)c(C(=O)N2Cc3ccccc3OCC2Cn2ccnc2)o1 (stereo not given)	7.92%
CSc1ccc(C(CC(=O)O)NC(=O)c2cc(C)on2)cc1 (stereo not given)	-12.1%
Cc1ccc2cnn(CCC(=O)NCc3c(C)nn(C)c3C)c2c1	-8.19%
CN(C)S(=O)(=O)NCc1cccnc1Oc1ccccc1	1.6%
CN(Cc1ccccn1)C(=O)[C@H]1CO[C@H]2CCN(CC3CC3)C[C@H]2C1	-105%
CC(Cn1cccn1)NC(=O)CCc1ccc(S(N)(=O)=O)cc1 (stereo not given)	-2.02%
Cc1cc(C)n(-c2cncc(NCCNC(=O)C(C)(C)C)n2)n1	1.36%

Compound	cytotoxicity at 10 µM
c1coc(CN2CCC3(CC2)COC(COCC2CCOCC2)C3)c1 (stereo not given)	4.67%
CCN(CC)c1ncccc1CNCc1ccc(-c2ccn[nH]2)s1	6.43%
O=C(CN1CCOc2ccccc2C1)NCc1cc2n(n1)CCNC2	1.03%
COCCN(C)Cc1nc(-c2cccc(F)c2F)oc1C	2.56%
COCCNC(=O)C1CN(Cc2cccnc2)Cc2ccnn2C1 (stereo not given)	-76.1%
COCCOc1ncccc1C(=O)N1CCCC(n2ccnc2C)C1 (stereo not given)	-7.52%
O=C(NCCc1ccncc1)[C@H]1CC[C@@H]2[C@@H](CCN2C2CCC2)O1	-2.3%
CCNC(=O)CN1CCC(c2cc(OC)cc(OC)c2)C1 (stereo not given)	-5.66%
O=c1nc(SCc2ccc(Cl)cc2)c2c(n1CCO)CCC2	12.3%
CC(C)c1nc(CN(C)C(=O)CCNC(=O)c2ccccc2F)no1	4.66%
CC(C)Cc1ncc2c(n1)CN(c1nc(N(C)C)nc3c1CCCC3)C2	2.27%
Cc1cc(C)cc(CN2C[C@@H]3OCCN(CC(=O)N(C)C)[C@@H]3C2)c1	-92.9%
C[C@@H]1CN(C(=O)C2(Cn3cccn3)CC2)C[C@@]1(O)C1CCC1	1.56%
CCOC(=O)CN1CCC2(CC1)CC(=O)c1ccc(OC)cc1O2	6.2%
O=C(Cn1ccc2cc(Br)ccc21)NCc1ccc(C(=O)O)cc1	9.6%
CC(C)c1nnc(NC(=O)N(C)Cc2ccc(C(N)=O)cc2)s1	12%
Cn1ncc(C2CC(=O)NCc3nc4ccccn4c32)c1C1CC1 (stereo not given)	6.9%
CNC(=O)c1cccc(NC(=O)NCc2ccc(SC)cc2)c1C	-4.44%
Cc1cccc(CNc2ccc(C(=O)N3CCC(CO)CC3)cc2)c1	18.9%
Cc1cccc(NC(=O)c2ccc(-n3cncn3)nn2)n1	-0.895%
Cc1ccccc1N1CCCN(C(=O)c2nn(C)cc2Cl)CC1	-4.78%
O=C(CNC(=O)c1c[nH]c2ccccc12)NCCCn1ccnc1	-11.1%
NC(=O)c1csc(N2C[C@@H](CN3CCCCC3)[C@@H](CO)C2)n1	-1.39%
O=S1(=O)COCCN1CCOc1ccc(F)cc1	-0.505%
Cc1cc(NC(=O)C(C#N)Cc2cnn(C)c2C)no1 (stereo not given)	4.58%
Cc1occc1C(=O)NCc1ccc(N2CCCC(C(N)=O)C2)cc1 (stereo not given)	1.49%
CCOc1ncccc1CNC(=O)N1CCCC1c1ccncc1 (stereo not given)	21.2%
